Data on 4 molecules can be found in ChEMBL document CHEMBL3352277, “Click approach to the discovery of 1,2,3-triazolylsalicylamides as potent Aurora kinase inhibitors” (Bioorg Med Chem, 2014).

Active and inactive are the calls of the source. No cut-off for these calls is given here.

Assay [1] addresses Serine/threonine-protein kinase pim-1 (Homo sapiens) (UniProt P11309). The experiment in a line: Inhibition of […] (unknown origin) at 10 uM. The essentials:
(§1)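 Single 10 µM concentration against a 40-kinase panel on the radiometric HotSpot platform. Kinase and substrate were added before ³³P-ATP started the reaction, which ran 2 h at room temperature.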

The target of assay [2] is T1, Aurora kinase A (Homo sapiens) (UniProt O14965).
T1 sequence (whole entry): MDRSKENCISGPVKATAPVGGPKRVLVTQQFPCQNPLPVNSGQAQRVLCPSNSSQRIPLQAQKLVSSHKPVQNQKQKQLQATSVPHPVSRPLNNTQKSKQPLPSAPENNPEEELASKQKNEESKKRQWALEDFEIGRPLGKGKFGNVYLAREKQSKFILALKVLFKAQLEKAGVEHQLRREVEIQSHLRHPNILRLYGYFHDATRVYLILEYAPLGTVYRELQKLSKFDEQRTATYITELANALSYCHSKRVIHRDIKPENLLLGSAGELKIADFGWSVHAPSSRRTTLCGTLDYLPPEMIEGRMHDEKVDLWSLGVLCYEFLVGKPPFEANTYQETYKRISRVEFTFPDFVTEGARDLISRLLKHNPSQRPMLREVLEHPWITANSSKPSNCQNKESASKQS
The experiment in a line: Inhibition of Aurora A (unknown origin) at 10 uM.

Assay [3] addresses Glycogen synthase kinase-3 beta (Homo sapiens) (UniProt P49841). The experiment in a line: Inhibition of GSK3beta (unknown origin) at 10 uM. The method in brief:
as §1

The test system of assay [4] is Epidermal growth factor receptor (Homo sapiens), P00533 [L858R]. The experiment in a line: Inhibition of EGFR L858R mutant (unknown origin) at 10 uM. The class given is protein assay. The essentials: as §1
Assay [5] concerns the target T2, Aurora kinase A (Homo sapiens, UniProt O14965).
T2 sequence (O14965 whole entry): T1 sequence (whole entry)
The assay is described as follows: Inhibition of Aurora A (unknown origin) using [33P]-ATP and 10 uM ATP after 2 hrs.

Assay [6] has as its target T1, Aurora kinase A (Homo sapiens). The experiment in a line: Inhibition of Aurora A (unknown origin) at 10 uM using [33P]-ATP and 10 uM ATP after 2 hrs.
Assay [7] has as its target T3, Aurora kinase B (Homo sapiens, UniProt Q96GD4). The experiment in a line: Inhibition of Aurora B (unknown origin) at 10 uM using [33P]-ATP and 10 uM ATP after 2 hrs.
The target in assay [8] is T3, Aurora kinase B. The assay is described as follows: Inhibition of Aurora B (unknown origin) using [33P]-ATP and 10 uM ATP after 2 hrs.

T3 sequence (Q96GD4 whole entry): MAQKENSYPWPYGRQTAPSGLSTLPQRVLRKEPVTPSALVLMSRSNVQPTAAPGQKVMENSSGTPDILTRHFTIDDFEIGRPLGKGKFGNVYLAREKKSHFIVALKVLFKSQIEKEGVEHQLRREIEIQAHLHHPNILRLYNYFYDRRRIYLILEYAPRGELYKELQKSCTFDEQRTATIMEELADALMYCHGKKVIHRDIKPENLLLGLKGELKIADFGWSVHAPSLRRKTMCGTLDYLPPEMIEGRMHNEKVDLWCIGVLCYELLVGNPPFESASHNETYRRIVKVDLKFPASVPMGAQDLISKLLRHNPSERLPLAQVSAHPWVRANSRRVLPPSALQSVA
Chain of Serine/threonine-protein kinase pim-1 (Homo sapiens) (P11309 whole entry, looked up): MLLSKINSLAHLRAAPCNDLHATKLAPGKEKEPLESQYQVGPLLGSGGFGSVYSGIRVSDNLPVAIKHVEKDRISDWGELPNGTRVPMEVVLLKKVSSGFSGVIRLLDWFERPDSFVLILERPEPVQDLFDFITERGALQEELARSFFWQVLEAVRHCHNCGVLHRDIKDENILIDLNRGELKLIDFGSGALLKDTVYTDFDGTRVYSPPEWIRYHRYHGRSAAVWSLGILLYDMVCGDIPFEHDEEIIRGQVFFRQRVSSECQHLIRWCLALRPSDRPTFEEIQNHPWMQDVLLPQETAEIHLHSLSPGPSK
Chain of Glycogen synthase kinase-3 beta (Homo sapiens) (P49841 whole entry, looked up): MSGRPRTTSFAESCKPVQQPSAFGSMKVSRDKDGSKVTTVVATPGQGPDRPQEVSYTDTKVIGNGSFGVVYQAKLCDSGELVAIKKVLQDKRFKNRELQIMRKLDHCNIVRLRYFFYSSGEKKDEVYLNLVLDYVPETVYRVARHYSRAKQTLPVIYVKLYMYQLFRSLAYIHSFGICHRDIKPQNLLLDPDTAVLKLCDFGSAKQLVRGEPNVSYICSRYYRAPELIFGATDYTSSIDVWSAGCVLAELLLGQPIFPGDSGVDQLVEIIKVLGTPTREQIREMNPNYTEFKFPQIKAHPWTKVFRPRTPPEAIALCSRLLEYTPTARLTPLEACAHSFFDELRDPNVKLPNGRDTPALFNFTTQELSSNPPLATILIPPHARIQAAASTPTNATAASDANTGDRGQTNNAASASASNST
Chain of Epidermal growth factor receptor (Homo sapiens), P00533 [L858R] (P00533 whole entry L858R): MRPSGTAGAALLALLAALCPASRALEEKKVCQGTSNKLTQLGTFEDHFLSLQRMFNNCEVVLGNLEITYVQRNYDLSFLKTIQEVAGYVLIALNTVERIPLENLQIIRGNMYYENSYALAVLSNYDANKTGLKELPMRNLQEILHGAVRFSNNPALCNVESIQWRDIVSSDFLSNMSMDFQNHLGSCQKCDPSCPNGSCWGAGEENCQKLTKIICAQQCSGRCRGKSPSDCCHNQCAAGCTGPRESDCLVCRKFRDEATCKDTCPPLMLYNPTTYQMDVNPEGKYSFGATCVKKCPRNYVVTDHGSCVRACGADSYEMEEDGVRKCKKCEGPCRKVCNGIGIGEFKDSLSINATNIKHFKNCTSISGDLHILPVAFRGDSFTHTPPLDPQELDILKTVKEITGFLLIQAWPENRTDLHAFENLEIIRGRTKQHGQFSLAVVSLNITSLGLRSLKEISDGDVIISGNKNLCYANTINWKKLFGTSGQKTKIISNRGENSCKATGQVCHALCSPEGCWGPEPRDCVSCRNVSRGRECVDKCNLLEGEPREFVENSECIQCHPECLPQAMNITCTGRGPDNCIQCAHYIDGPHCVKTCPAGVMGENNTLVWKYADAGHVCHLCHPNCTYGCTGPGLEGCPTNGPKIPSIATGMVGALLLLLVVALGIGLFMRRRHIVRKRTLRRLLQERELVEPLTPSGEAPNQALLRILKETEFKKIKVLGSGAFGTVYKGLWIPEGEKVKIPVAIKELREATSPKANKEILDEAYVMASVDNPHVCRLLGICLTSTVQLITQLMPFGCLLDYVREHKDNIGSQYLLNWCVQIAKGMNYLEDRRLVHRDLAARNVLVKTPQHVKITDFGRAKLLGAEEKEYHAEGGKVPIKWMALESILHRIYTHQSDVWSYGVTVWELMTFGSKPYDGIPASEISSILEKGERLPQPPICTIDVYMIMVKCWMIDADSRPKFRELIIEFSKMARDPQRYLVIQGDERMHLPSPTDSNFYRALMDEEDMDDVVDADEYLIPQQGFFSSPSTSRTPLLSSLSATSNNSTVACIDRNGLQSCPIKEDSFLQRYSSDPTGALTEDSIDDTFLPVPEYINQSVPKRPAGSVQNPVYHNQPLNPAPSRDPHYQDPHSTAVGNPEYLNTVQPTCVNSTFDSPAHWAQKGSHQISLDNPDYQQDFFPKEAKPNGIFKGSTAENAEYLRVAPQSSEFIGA

Broadly, the inhibition is the drop in the measured response relative to a control, in per cent. Turning to `COc1cc(OC)cc(-c2cn(-c3ccc(O)c(C(=O)Nc4cccc(C(F)(F)F)c4)c3)nn2)c1`, the inhibition entry in assay [1], in assay [3] and in assay [4] was “Active” each time. In assay [2], the inhibition turned out to be 74.5%.
The term IC50 denotes the concentration at which inhibition is half-maximal. High values mean lower potency, low ones higher potency. On to `COC(=O)c1cccc(NC(=O)c2cc(-n3cc(-c4cc(OC)cc(OC)c4)nn3)ccc2O)c1`, for which the IC50 in assay [5] amounted to 370 nM; in assay [8] it was 3580 nM. Further, the results for the inhibition in assay [6] and in assay [7] were 90.2% and 71.3%, respectively.
`COc1cccc(NC(=O)c2cc(-n3cc(-c4cc(OC)cc(OC)c4)nn3)ccc2O)c1`: the inhibition in assay [6] is 83.3%; in assay [7], 50.3%.
`COC(=O)c1cccc(-c2cn(-c3ccc(O)c(C(=O)Nc4cccc(C(F)(F)F)c4)c3)nn2)c1`: the IC50 is 1820 nM in assay [5] and 63200 nM in assay [8]. The inhibition worked out at 90.5% in assay [6] and 57.3% in assay [7].
